In experiment [1] the target is T1, Acyl-homoserine-lactone synthase (Pseudomonas aeruginosa (strain ATCC 15692 / PAO1 / 1C / PRS 101 / LMG12228)) (UniProt P33883).
T1 sequence (whole entry): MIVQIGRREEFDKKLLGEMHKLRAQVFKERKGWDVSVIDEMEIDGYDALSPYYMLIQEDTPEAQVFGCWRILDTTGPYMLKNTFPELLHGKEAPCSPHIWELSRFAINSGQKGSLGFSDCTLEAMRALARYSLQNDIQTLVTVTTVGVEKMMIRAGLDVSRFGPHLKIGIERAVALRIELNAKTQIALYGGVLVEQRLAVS
Put plainly: Modulation of Pseudomonas aeruginosa lacZ-fused lasI expressed in Escherichia coli DH5alpha co-expressing pBAD-lasR assessed as 3-oxo-C12-AHL-induced effect at 0.34 mM after 3 hrs by beta-galactosidase assay relative to control. The procedure, abridged: (§1)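 E. coli DH5α carrying pSC11 (PlasI-lacZ translational fusion) and pJN105L (PBAD-lasR) was grown overnight in LB with ampicillin (100 μg/ml) and gentamicin (15 μg/ml), then diluted to OD600 0.150. Arabinose (0.2% w/v), 3-oxo-C12-AHL (2 μM) and test compound or DMSO were added. Cultures were shaken 3 h at 37 °C. β-Galactosidase activity was read in Miller units and expressed as % of the solvent sample. Triplicates per biological replicate, repeated at least twice; paired two-tailed t-test.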

For experiment [2], the target named is 3-(3-hydroxydecanoyloxy)decanoate synthase (Pseudomonas aeruginosa (strain ATCC 15692 / PAO1 / 1C / PRS 101 / LMG12228)) (UniProt Q51559). Description: Modulation of Pseudomonas aeruginosa lacZ-fused rhlA expressed in Escherichia coli DH5alpha co-expressing Ptac-rhlR assessed as C4-AHL-induced effect at 0.69 mM after 4 hrs by beta-galactosidase assay relative to control. In short, it runs like this:
(§2)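 E. coli DH5α carrying pECP61.5 (Ptac-rhlR, PrhlA-lacZ), grown overnight in LB with ampicillin 100 μg/ml and diluted to OD600 0.150. At OD600 1.0, 1 mM IPTG, 2 μM C4-HSL and compound or DMSO were added. Cultures were shaken 4 h at 37 °C, then β-galactosidase was read in Miller units. Activity is % of solvent sample, from triplicates per biological replicate, with at least two repeats.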

The target is the same in experiment [3]. Description: Modulation of Pseudomonas aeruginosa lacZ-fused rhlA expressed in Escherichia coli DH5alpha co-expressing Ptac-rhlR assessed as C4-AHL-induced effect at 0.17 mM after 4 hrs by beta-galactosidase assay relative to control. In short, it runs like this: (§3)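 rhl reporter: E. coli DH5α carrying pECP61.5 (Ptac-rhlR, PrhlA-lacZ) was grown overnight in LB with ampicillin (100 μg/ml) only, then diluted to OD600 0.150. It was induced with 1 mM IPTG, and 2 μM C4-HSL plus compound or DMSO were added at OD600 1.0. Cultures were shaken 4 h at 37 °C. β-Galactosidase activity was read in Miller units as % of the solvent sample. Triplicates per biological replicate, at least two repeats; paired two-tailed t-test.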

Experiment [4] has as its target T1, Acyl-homoserine-lactone synthase (Pseudomonas aeruginosa (strain ATCC 15692 / PAO1 / 1C / PRS 101 / LMG12228)). Description: Modulation of Pseudomonas aeruginosa lacZ-fused lasI expressed in Escherichia coli DH5alpha co-expressing pBAD-lasR assessed as 3-oxo-C12-AHL-induced effect at 0.69 mM after 3 hrs by beta-galactosidase assay relative to control. In short, it runs like this:
as §1

For experiment [5], the target named is 3-(3-hydroxydecanoyloxy)decanoate synthase (Pseudomonas aeruginosa (strain ATCC 15692 / PAO1 / 1C / PRS 101 / LMG12228)) (UniProt Q51559). Put plainly: Modulation of Pseudomonas aeruginosa lacZ-fused rhlA expressed in Escherichia coli DH5alpha co-expressing Ptac-rhlR assessed as C4-AHL-induced effect at 0.52 mM after 4 hrs by beta-galactosidase assay relative to control. The procedure, abridged:
as §3

The target is the same in experiment [6]. Description: Modulation of Pseudomonas aeruginosa lacZ-fused rhlA expressed in Escherichia coli DH5alpha co-expressing Ptac-rhlR assessed as C4-AHL-induced effect at 0.34 mM after 4 hrs by beta-galactosidase assay relative to control. In short, it runs like this: as §3
Experiment [7] concerns the target T1, Acyl-homoserine-lactone synthase (Pseudomonas aeruginosa (strain ATCC 15692 / PAO1 / 1C / PRS 101 / LMG12228)). Description: Modulation of Pseudomonas aeruginosa lacZ-fused lasI expressed in Escherichia coli DH5alpha co-expressing pBAD-lasR assessed as 3-oxo-C12-AHL-induced effect at 0.17 mM after 3 hrs by beta-galactosidase assay relative to control. The procedure, abridged:
as §1

The target is the same in experiment [8]. Put plainly: Modulation of Pseudomonas aeruginosa lacZ-fused lasI expressed in Escherichia coli DH5alpha co-expressing pBAD-lasR assessed as 3-oxo-C12-AHL-induced effect at 0.52 mM after 3 hrs by beta-galactosidase assay relative to control. In short, it runs like this: as §1
The target in experiment [9] is 3-(3-hydroxydecanoyloxy)decanoate synthase (Pseudomonas aeruginosa (strain ATCC 15692 / PAO1 / 1C / PRS 101 / LMG12228)) (UniProt Q51559). Description: Modulation of Pseudomonas aeruginosa lacZ-fused rhlA expressed in Escherichia coli DH5alpha co-expressing Ptac-rhlR assessed as C4-AHL-induced effect at 0.58 mM after 4 hrs by beta-galactosidase assay relative to control. In short, it runs like this:
as §2

Experiment [10] has the same target. Put plainly: Modulation of Pseudomonas aeruginosa lacZ-fused rhlA expressed in Escherichia coli DH5alpha co-expressing Ptac-rhlR assessed as C4-AHL-induced effect at 1.16 mM after 4 hrs by beta-galactosidase assay relative to control. The procedure, abridged: as §2
The target in experiment [11] is T1, Acyl-homoserine-lactone synthase (Pseudomonas aeruginosa (strain ATCC 15692 / PAO1 / 1C / PRS 101 / LMG12228)). Description: Modulation of Pseudomonas aeruginosa lacZ-fused lasI expressed in Escherichia coli DH5alpha co-expressing pBAD-lasR assessed as 3-oxo-C12-AHL-induced effect at 0.87 mM after 3 hrs by beta-galactosidase assay relative to control. The procedure, abridged: as §1

The target of experiment [12] is 3-(3-hydroxydecanoyloxy)decanoate synthase (Pseudomonas aeruginosa (strain ATCC 15692 / PAO1 / 1C / PRS 101 / LMG12228)) (UniProt Q51559). Description: Modulation of Pseudomonas aeruginosa lacZ-fused rhlA expressed in Escherichia coli DH5alpha co-expressing Ptac-rhlR assessed as C4-AHL-induced effect at 0.29 mM after 4 hrs by beta-galactosidase assay relative to control. In short, it runs like this:
as §3

Experiment [13] concerns the target T1, Acyl-homoserine-lactone synthase (Pseudomonas aeruginosa (strain ATCC 15692 / PAO1 / 1C / PRS 101 / LMG12228)). Description: Modulation of Pseudomonas aeruginosa lacZ-fused lasI expressed in Escherichia coli DH5alpha co-expressing pBAD-lasR assessed as 3-oxo-C12-AHL-induced effect at 0.29 mM after 3 hrs by beta-galactosidase assay relative to control. In short, it runs like this:
as §1

For experiment [14] the target is unchanged. Put plainly: Modulation of Pseudomonas aeruginosa lacZ-fused lasI expressed in Escherichia coli DH5alpha co-expressing pBAD-lasR assessed as 3-oxo-C12-AHL-induced effect at 1.16 mM after 3 hrs by beta-galactosidase assay relative to control. In short, it runs like this:
as §1

For experiment [15] the target is unchanged. Put plainly: Modulation of Pseudomonas aeruginosa lacZ-fused lasI expressed in Escherichia coli DH5alpha co-expressing pBAD-lasR assessed as 3-oxo-C12-AHL-induced effect at 0.58 mM after 3 hrs by beta-galactosidase assay relative to control. In short, it runs like this:
as §1

The target in experiment [16] is 3-(3-hydroxydecanoyloxy)decanoate synthase (Pseudomonas aeruginosa (strain ATCC 15692 / PAO1 / 1C / PRS 101 / LMG12228)) (UniProt Q51559). Description: Modulation of Pseudomonas aeruginosa lacZ-fused rhlA expressed in Escherichia coli DH5alpha co-expressing Ptac-rhlR assessed as C4-AHL-induced effect at 0.87 mM after 4 hrs by beta-galactosidase assay relative to control. The procedure, abridged: as §2

Experiment [17] concerns the target T1, Acyl-homoserine-lactone synthase (Pseudomonas aeruginosa (strain ATCC 15692 / PAO1 / 1C / PRS 101 / LMG12228)). Put plainly: Modulation of Pseudomonas aeruginosa lacZ-fused lasI expressed in Escherichia coli DH5alpha co-expressing pBAD-lasR assessed as 3-oxo-C12-AHL-induced effect at 0.23 mM after 3 hrs by beta-galactosidase assay relative to control. In short, it runs like this: as §1

For experiment [18] the target is unchanged. Description: Modulation of Pseudomonas aeruginosa lacZ-fused lasI expressed in Escherichia coli DH5alpha co-expressing pBAD-lasR assessed as 3-oxo-C12-AHL-induced effect at 0.47 mM after 3 hrs by beta-galactosidase assay relative to control. In short, it runs like this:
as §1

The target is the same in experiment [19]. Description: Modulation of Pseudomonas aeruginosa lacZ-fused lasI expressed in Escherichia coli DH5alpha co-expressing pBAD-lasR assessed as 3-oxo-C12-AHL-induced effect at 0.70 mM after 3 hrs by beta-galactosidase assay relative to control. The procedure, abridged: as §1
Experiment [20] deals with 3-(3-hydroxydecanoyloxy)decanoate synthase (Pseudomonas aeruginosa (strain ATCC 15692 / PAO1 / 1C / PRS 101 / LMG12228)) (UniProt Q51559). Put plainly: Modulation of Pseudomonas aeruginosa lacZ-fused rhlA expressed in Escherichia coli DH5alpha co-expressing Ptac-rhlR assessed as C4-AHL-induced effect at 0.93 mM after 4 hrs by beta-galactosidase assay relative to control. In short, it runs like this:
as §2

The target is the same in experiment [21]. Description: Modulation of Pseudomonas aeruginosa lacZ-fused rhlA expressed in Escherichia coli DH5alpha co-expressing Ptac-rhlR assessed as C4-AHL-induced effect at 0.47 mM after 4 hrs by beta-galactosidase assay relative to control. In short, it runs like this: as §3
The target of experiment [22] is T1, Acyl-homoserine-lactone synthase (Pseudomonas aeruginosa (strain ATCC 15692 / PAO1 / 1C / PRS 101 / LMG12228)). Description: Modulation of Pseudomonas aeruginosa lacZ-fused lasI expressed in Escherichia coli DH5alpha co-expressing pBAD-lasR assessed as 3-oxo-C12-AHL-induced effect at 0.93 mM after 3 hrs by beta-galactosidase assay relative to control. In short, it runs like this: as §1

Experiment [23] deals with 3-(3-hydroxydecanoyloxy)decanoate synthase (Pseudomonas aeruginosa (strain ATCC 15692 / PAO1 / 1C / PRS 101 / LMG12228)) (UniProt Q51559). Put plainly: Modulation of Pseudomonas aeruginosa lacZ-fused rhlA expressed in Escherichia coli DH5alpha co-expressing Ptac-rhlR assessed as C4-AHL-induced effect at 0.23 mM after 4 hrs by beta-galactosidase assay relative to control. In short, it runs like this: as §3

The target is the same in experiment [24]. Put plainly: Modulation of Pseudomonas aeruginosa lacZ-fused rhlA expressed in Escherichia coli DH5alpha co-expressing Ptac-rhlR assessed as C4-AHL-induced effect at 0.70 mM after 4 hrs by beta-galactosidase assay relative to control. In short, it runs like this: as §2
The target in experiment [25] is T2, Transcriptional activator protein LasR (Pseudomonas aeruginosa (strain ATCC 15692 / PAO1 / 1C / PRS 101 / LMG12228), UniProt P25084).
T2 sequence (P25084 whole entry): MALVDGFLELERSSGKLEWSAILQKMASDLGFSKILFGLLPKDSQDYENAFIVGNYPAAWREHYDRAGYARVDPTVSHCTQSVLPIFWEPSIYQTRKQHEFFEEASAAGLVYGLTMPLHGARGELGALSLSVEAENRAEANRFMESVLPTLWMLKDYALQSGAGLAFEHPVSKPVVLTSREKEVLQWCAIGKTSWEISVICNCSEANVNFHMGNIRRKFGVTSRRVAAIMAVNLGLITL
Description: Inhibition of Pseudomonas aeruginosa LasR.

Structures are written as SMILES.

For `CCCCCCCCCSC[C@H]1NC(O)[C@H](O)[C@@H]1O` (mixture of isomers), the Activity worked out at 78% in experiment [1]; 121% in experiment [2]; 98% in experiment [3]; 53% in [4]; 116% in [5]; 127% in experiment [6]. Also, the Activity was 78% in experiment [7] and 71% in experiment [8].

As to `CCCSC[C@@H]1CCC(=O)N1`, the Activity in [9] is 118%; in experiment [10] it was 108%; in [11], 51%; in experiment [12], 104%; in [13], 90%; in experiment [14] it was 43%. The results for the Activity in [15] and in [16] were 72% and 104%, respectively.

As for `CCCCCCSC[C@@H]1CCC(=O)N1`, the Activity in experiment [17] is 106%; in experiment [18], 87%; in experiment [19] it was 74%; in [20] it was 145%; in [21], 126%; in experiment [22], 61%. The Activity is 126% in experiment [23] and 130% in experiment [24].

For the compound `CCCCCCCCCC(=O)CC(=O)NC1CCCCC1=O` (stereo unspecified), in [25], the IC50 (usually the concentration needed to halve the response being measured) came out at 10 µM. This lies in the double-digit micromolar range.

Take `CCCCCCCCCCCC(=O)N[C@H]1CCSC1=O`: the IC50 in experiment [25] amounted to 0.04 µM. Against the preceding compound, the IC50 is about 250-fold lower.

These data come from ChEMBL document CHEMBL1817556, “Substituted lactam and cyclic azahemiacetals modulate Pseudomonas aeruginosa quorum sensing” (Bioorg Med Chem, 2011).
